Test results: ChEMBL document CHEMBL2169806, “Design, synthesis, and pharmacological evaluation of N-acylhydrazones and novel conformationally constrained compounds as selective and potent orally active phosphodiesterase-4 inhibitors” (J Med Chem, 2012)
pEC50, pIC50: −log10 of the molar value.

Test system: Mus musculus
Experiment: Antiinflammatory activity in A/J mouse lung assessed as inhibition of LPS-induced TNFalpha production at 100 umol/kg, po administered 1 hr prior to LPS-challenge measured after 18 hrs relative to vehicle-treated control
Assay type: functional
Settings: not given

SMILES	inhibition in vivo at 100 µmol/kg [%]
COc1ccc(/C=N/N(C)C(=O)c2ccccc2)cc1OC	46
COc1cccc(C(=O)N(C)/N=C/c2ccc(OC)c(OC)c2)c1	75

Test system: Mus musculus
Experiment: Antiinflammatory activity in A/J mouse assessed as inhibition of neutrophil accumulation in bronchoalveolar space at 100 umol/kg, po administered 1 hr prior to LPS-challenge measured after 18 hrs relative to vehicle-treated control
Assay type: functional
Settings: Lung

SMILES	inhibition in vivo at 100 µmol/kg [%]
COc1ccc(/C=N/N(C)C(=O)c2ccccc2)cc1OC	68
COc1cccc(C(=O)N(C)/N=C/c2ccc(OC)c(OC)c2)c1	77

Test system: Mus musculus
Experiment: Antiinflammatory activity in A/J mouse assessed as inhibition of leukocyte accumulation in bronchoalveolar space at 100 umol/kg, po administered 1 hr prior to LPS-challenge measured after 18 hrs relative to vehicle-treated control
Assay type: functional
Settings: Lung

SMILES	inhibition in vivo at 100 µmol/kg [%]
COc1ccc(/C=N/N(C)C(=O)c2ccccc2)cc1OC	73
COc1cccc(C(=O)N(C)/N=C/c2ccc(OC)c(OC)c2)c1	73

Organism: Bos taurus
Experiment: Inhibition of bovine PDE5 using […] as substrate at 10 uM
Settings: not given

SMILES	inhibition [%]
COc1ccc(/C=N/N(C)C(=O)c2ccccc2)cc1OC	22.3
COc1cccc(C(=O)N(C)/N=C/c2ccc(OC)c(OC)c2)c1	29.1

Test system: Mus musculus
Experiment: Antiinflammatory activity in A/J mouse assessed as inhibition of LPS-induced airway elastance provoked by methacholine at 100 umol/kg, po administered 1 hr prior to LPS-challenge measured after 18 hrs relative to vehicle-treated control
Assay type: functional
Settings: not given

SMILES	inhibition in vivo at 100 µmol/kg [%]
COc1ccc(/C=N/N(C)C(=O)c2ccccc2)cc1OC	51
COc1cccc(C(=O)N(C)/N=C/c2ccc(OC)c(OC)c2)c1	69

Organism: Bos taurus
Experiment: Inhibition of bovine PDE4 using [3H]cAMP as substrate at 10 uM
Settings: not given
Summary of the method: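 Enzyme was PDE4 isolated from the media layer of bovine aorta, run in the two-step activity assay at 1 μM cAMP.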

SMILES	inhibition [%]
COc1ccc(-c2nn(C(=O)c3ccccc3)c3ccccc23)cc1OC	81.2
COc1ccc(/C=N/NC(=O)c2ccc(OC)c(OC)c2)cc1OC	10.7
COc1ccc(/C=N/NC(=O)c2ccc(O)cc2)cc1OC	13.6
COc1ccc(C(=O)N/N=C/c2c(C)nc3ccccn23)cc1OC	7.7
COc1ccc(C2=NN(C)C(=O)c3ccccc3C2)cc1OC	76.5
COc1ccc(/C=N/N(C)C(=O)c2c(C)nc3ccccn23)cc1OC	45.9
COc1ccc(/C=N/N(C)C(=O)c2ccccc2)cc1OC	97.1
COc1cccc(C(=O)N(C)/N=C/c2ccc(OC)c(OC)c2)c1	98.1

Test system: Mus musculus
Experiment: Antiinflammatory activity in A/J mouse lung assessed as inhibition of LPS-induced IL6 production at 100 umol/kg, po administered 1 hr prior to LPS-challenge measured after 18 hrs relative to vehicle-treated control
Assay type: functional
Settings: not given

SMILES	inhibition in vivo at 100 µmol/kg [%]
COc1ccc(/C=N/N(C)C(=O)c2ccccc2)cc1OC	53
COc1cccc(C(=O)N(C)/N=C/c2ccc(OC)c(OC)c2)c1	38

Target: cGMP-dependent 3',5'-cyclic phosphodiesterase (Homo sapiens, UniProt O00408)
Sequence (O00408 whole entry): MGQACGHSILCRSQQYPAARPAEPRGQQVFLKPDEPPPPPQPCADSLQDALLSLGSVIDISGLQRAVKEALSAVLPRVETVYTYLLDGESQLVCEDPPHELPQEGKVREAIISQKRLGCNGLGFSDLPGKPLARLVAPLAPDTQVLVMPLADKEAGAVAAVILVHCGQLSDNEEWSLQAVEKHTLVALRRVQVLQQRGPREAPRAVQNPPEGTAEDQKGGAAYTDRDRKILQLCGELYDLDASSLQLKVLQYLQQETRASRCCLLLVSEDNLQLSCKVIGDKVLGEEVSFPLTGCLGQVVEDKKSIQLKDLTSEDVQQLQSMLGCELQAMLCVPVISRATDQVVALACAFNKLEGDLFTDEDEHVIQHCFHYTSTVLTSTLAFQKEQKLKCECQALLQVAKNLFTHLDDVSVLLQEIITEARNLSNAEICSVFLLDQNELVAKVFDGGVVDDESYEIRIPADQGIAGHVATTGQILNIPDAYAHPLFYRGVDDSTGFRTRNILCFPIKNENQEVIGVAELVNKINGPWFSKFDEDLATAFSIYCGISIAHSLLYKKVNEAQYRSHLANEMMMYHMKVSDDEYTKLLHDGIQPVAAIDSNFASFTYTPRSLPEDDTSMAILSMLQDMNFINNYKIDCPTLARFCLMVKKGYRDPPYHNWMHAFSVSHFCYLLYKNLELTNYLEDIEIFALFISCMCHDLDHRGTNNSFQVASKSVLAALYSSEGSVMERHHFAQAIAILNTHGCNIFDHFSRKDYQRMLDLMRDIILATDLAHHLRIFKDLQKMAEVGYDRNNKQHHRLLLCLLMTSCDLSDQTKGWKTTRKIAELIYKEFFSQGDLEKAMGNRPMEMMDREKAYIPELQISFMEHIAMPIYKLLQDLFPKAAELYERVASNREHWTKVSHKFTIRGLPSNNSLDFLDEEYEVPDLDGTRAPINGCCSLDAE
Experiment: Inhibition of human PDE2 using [3H]cAMP as substrate at 10 uM
Settings: not given

SMILES	inhibition [%]
COc1ccc(/C=N/N(C)C(=O)c2ccccc2)cc1OC	23.5
COc1cccc(C(=O)N(C)/N=C/c2ccc(OC)c(OC)c2)c1	40.4

Test system: not listed separately
Experiment: Inhibition of bovine PDE4 using [3H]cAMP as substrate
Parameters: species or system Bos taurus
Settings: not given

SMILES	pIC50
COc1ccc(-c2nn(C(=O)c3ccccc3)c3ccccc23)cc1OC	5.39
COc1ccc(C2=NN(C)C(=O)c3ccccc3C2)cc1OC	5.14
COc1cccc(C(=O)N(C)/N=C/c2ccc(OC)c(OC)c2)c1	6.54

Test system: Mus musculus
Experiment: Antiinflammatory activity in A/J mouse assessed as inhibition of LPS-induced airway resistance provoked by methacholine at 100 umol/kg, po administered 1 hr prior to LPS-challenge measured after 18 hrs relative to vehicle-treated control
Assay type: functional
Settings: not given

SMILES	inhibition in vivo at 100 µmol/kg [%]
COc1ccc(/C=N/N(C)C(=O)c2ccccc2)cc1OC	58
COc1cccc(C(=O)N(C)/N=C/c2ccc(OC)c(OC)c2)c1	70

Test system: not listed separately
Experiment: Inhibition of PDE6 at 10 uM
Settings: not given

SMILES	inhibition [%]
COc1ccc(/C=N/N(C)C(=O)c2ccccc2)cc1OC	31.2
COc1cccc(C(=O)N(C)/N=C/c2ccc(OC)c(OC)c2)c1	39.5

Test system: PBMC
Experiment: Antiinflammatory activity in human PBMC assessed as inhibition of LPS-induced TNFalpha production after 24 hrs by ELISA
Assay type: functional, cell-based
Settings: not given

SMILES	pEC50
COc1ccc(/C=N/N(C)C(=O)c2ccccc2)cc1OC	5.76
COc1cccc(C(=O)N(C)/N=C/c2ccc(OC)c(OC)c2)c1	5.90

Target: 3',5'-cyclic-AMP phosphodiesterase 4D (Homo sapiens, UniProt Q08499)
Sequence (Q08499 whole entry): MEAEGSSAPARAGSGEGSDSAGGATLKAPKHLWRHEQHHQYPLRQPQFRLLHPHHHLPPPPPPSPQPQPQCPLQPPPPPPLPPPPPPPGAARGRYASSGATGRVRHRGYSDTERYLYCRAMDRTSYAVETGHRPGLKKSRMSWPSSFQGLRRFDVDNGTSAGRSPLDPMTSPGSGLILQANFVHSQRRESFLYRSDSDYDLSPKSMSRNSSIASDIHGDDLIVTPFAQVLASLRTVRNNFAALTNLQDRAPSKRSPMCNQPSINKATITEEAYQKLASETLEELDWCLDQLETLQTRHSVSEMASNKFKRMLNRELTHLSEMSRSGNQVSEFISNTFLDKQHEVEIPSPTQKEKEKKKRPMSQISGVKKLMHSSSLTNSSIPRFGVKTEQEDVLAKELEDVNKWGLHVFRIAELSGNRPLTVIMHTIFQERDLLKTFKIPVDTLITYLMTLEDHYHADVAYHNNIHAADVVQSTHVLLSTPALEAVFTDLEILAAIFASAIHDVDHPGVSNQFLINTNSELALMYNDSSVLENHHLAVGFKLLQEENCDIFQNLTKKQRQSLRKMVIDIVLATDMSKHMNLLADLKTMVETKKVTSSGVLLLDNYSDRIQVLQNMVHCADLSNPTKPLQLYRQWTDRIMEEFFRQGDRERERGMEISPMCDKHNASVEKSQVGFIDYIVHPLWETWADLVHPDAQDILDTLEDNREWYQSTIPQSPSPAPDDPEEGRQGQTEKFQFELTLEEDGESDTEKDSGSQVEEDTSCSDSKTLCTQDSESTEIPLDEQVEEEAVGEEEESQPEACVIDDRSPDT
Experiment: Inhibition of human recombinant PDE4D
Settings: not given

SMILES	pIC50
COc1ccc(/C=N/N(C)C(=O)c2ccccc2)cc1OC	6.85

Organism: Bos taurus
Experiment: Inhibition of bovine PDE1 using [3H]cAMP as substrate at 10 uM
Settings: not given

SMILES	inhibition [%]
COc1ccc(/C=N/N(C)C(=O)c2ccccc2)cc1OC	6
COc1cccc(C(=O)N(C)/N=C/c2ccc(OC)c(OC)c2)c1	18.5

Test system: not listed separately
Experiment: Inhibition of bovine PDE3 using [3H]cAMP as substrate
Parameters: species or system Bos taurus
Settings: not given

SMILES	pIC50
COc1ccc(/C=N/N(C)C(=O)c2ccccc2)cc1OC	4.71
COc1cccc(C(=O)N(C)/N=C/c2ccc(OC)c(OC)c2)c1	5.35

Test system: PBMC
Experiment: Antiinflammatory activity in human PBMC assessed as inhibition of LPS-induced TNFalpha production at 10 uM after 24 hrs by ELISA relative to control
Assay type: functional
Settings: not given

SMILES	inhibition at 10 µM [%]
COc1ccc(C2=NN(C)C(=O)c3ccccc3C2)cc1OC	20
COc1ccc(/C=N/N(C)C(=O)c2ccccc2)cc1OC	91
COc1cccc(C(=O)N(C)/N=C/c2ccc(OC)c(OC)c2)c1	81
